Each structure is given as a SMILES string.

Experiment [1] concerns the target 5'-AMP-activated protein kinase catalytic subunit alpha-1 (Homo sapiens) (UniProt Q13131). The experiment in a line: Inhibition of human recombinant AMPKa1 at 15 nM related to control ULK1. The gist of the method:
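Panel of 327 recombinant human kinases, each assayed in vitro by radiometric activity assay in duplicate at a single inhibitor concentration per compound, chosen with reference to its ULK1 inhibition. Activity remaining was expressed as percent of vehicle control, and percent inhibition was calculated as 100 minus percent activity remaining.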

The target in experiment [2] is T1, Dual specificity protein kinase TTK (Homo sapiens) (UniProt P33981).
T1 sequence (whole entry): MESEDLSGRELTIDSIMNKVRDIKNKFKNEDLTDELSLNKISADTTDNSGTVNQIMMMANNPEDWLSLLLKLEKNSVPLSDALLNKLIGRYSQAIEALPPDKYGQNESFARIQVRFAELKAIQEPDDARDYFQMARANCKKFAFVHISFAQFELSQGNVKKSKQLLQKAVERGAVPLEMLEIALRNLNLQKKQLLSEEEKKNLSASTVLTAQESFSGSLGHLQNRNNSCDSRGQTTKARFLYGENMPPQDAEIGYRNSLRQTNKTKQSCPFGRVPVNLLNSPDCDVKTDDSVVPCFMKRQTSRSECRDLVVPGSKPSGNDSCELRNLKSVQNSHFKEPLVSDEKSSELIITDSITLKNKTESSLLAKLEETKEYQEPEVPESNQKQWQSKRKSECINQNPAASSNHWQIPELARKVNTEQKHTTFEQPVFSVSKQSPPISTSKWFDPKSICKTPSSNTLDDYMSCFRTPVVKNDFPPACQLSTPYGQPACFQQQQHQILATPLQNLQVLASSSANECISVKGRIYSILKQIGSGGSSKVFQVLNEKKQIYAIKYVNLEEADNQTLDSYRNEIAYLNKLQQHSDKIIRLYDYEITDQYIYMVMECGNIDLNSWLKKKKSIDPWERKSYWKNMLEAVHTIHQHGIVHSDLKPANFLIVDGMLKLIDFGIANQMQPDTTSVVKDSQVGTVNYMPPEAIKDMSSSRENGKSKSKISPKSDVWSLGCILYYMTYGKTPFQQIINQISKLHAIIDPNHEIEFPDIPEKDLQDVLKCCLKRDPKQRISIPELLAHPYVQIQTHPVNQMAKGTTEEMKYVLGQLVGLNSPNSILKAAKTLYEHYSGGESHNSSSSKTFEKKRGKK
The experiment in a line: Inhibition of human recombinant TTK at 15 nM related to control ULK1.

The target in experiment [3] is Cyclin-dependent kinase 3 (Homo sapiens) (UniProt Q00526). The experiment in a line: Inhibition of human recombinant CDK3 at 15 nM in presence of ATP by radiometric assay relative to control.
The target in experiment [4] is Platelet-derived growth factor receptor alpha (Homo sapiens) (UniProt P16234). The experiment in a line: Inhibition of human recombinant PDGFRa at 40 nM in presence of ATP by radiometric assay relative to control.
For experiment [5], the target named is Serine/threonine-protein kinase mTOR (Homo sapiens) (UniProt P42345). The experiment in a line: Inhibition of human recombinant FRAP at 40 nM related to control ULK1.
Experiment [6] concerns the target Tau-tubulin kinase 2 (Homo sapiens) (UniProt Q6IQ55). The experiment in a line: Inhibition of human recombinant TTBK2 at 40 nM in presence of ATP by radiometric assay relative to control.
Experiment [7] has as its target Ephrin type-A receptor 5 (Homo sapiens) (UniProt P54756). The experiment in a line: Inhibition of human recombinant EphA5 at 500 nM in presence of ATP by radiometric assay relative to control.
The target in experiment [8] is Casein kinase I isoform gamma-2 (Homo sapiens) (UniProt P78368). The experiment in a line: Inhibition of human recombinant CK1g2 at 500 nM in presence of ATP by radiometric assay relative to control.
The target of experiment [9] is T2, cGMP-dependent protein kinase 1 (Homo sapiens) (UniProt Q13976).
T2 sequence (whole entry): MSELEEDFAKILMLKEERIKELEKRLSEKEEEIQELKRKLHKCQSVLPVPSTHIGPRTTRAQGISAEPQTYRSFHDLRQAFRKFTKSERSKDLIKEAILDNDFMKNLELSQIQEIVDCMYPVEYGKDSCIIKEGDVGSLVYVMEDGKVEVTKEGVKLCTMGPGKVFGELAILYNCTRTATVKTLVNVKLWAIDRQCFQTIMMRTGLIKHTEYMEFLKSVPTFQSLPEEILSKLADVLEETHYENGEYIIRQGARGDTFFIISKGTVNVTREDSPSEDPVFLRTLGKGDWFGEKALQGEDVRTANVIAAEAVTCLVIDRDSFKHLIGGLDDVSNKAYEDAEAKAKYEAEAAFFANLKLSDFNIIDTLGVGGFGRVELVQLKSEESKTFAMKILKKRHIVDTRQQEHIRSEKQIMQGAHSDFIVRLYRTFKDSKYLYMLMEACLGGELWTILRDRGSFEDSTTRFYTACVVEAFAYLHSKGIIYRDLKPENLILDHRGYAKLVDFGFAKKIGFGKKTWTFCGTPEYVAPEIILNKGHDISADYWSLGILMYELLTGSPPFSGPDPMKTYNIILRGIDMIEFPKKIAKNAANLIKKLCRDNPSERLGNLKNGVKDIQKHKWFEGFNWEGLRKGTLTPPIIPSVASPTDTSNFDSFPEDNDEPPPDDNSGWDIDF
The experiment in a line: Inhibition of human recombinant PKG1 at 500 nM in presence of ATP by radiometric assay relative to control.

Casein kinase I isoform gamma-2 (Homo sapiens), sequence (P78368 whole entry, looked up, canonical isoform): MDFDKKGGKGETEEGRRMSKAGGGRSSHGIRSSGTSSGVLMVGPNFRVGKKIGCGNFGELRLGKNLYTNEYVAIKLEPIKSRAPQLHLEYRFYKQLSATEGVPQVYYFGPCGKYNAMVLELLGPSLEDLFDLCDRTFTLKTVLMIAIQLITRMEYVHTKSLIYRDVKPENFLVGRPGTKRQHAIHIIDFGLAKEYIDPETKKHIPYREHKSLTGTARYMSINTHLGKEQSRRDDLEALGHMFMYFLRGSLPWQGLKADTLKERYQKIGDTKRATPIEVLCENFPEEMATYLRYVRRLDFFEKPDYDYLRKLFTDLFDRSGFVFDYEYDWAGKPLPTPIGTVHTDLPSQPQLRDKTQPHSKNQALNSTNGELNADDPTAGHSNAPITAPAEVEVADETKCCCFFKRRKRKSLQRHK
5'-AMP-activated protein kinase catalytic subunit alpha-1 (Homo sapiens), sequence (Q13131 whole entry, looked up): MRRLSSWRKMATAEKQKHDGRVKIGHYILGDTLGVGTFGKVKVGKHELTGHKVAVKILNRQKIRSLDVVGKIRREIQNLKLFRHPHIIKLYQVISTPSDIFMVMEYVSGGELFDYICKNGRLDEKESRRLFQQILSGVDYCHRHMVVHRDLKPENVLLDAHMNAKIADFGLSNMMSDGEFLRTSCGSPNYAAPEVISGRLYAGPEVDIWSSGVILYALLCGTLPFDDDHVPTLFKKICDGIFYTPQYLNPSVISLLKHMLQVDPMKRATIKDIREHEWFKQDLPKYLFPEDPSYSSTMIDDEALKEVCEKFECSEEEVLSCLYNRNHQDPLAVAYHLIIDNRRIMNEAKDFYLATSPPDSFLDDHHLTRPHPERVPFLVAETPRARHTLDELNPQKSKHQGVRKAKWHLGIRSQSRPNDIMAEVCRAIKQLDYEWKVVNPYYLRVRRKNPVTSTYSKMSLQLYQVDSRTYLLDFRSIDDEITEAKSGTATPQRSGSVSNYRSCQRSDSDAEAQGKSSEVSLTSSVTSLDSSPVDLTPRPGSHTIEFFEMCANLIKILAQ
Ephrin type-A receptor 5 (Homo sapiens), sequence (P54756 whole entry, canonical isoform): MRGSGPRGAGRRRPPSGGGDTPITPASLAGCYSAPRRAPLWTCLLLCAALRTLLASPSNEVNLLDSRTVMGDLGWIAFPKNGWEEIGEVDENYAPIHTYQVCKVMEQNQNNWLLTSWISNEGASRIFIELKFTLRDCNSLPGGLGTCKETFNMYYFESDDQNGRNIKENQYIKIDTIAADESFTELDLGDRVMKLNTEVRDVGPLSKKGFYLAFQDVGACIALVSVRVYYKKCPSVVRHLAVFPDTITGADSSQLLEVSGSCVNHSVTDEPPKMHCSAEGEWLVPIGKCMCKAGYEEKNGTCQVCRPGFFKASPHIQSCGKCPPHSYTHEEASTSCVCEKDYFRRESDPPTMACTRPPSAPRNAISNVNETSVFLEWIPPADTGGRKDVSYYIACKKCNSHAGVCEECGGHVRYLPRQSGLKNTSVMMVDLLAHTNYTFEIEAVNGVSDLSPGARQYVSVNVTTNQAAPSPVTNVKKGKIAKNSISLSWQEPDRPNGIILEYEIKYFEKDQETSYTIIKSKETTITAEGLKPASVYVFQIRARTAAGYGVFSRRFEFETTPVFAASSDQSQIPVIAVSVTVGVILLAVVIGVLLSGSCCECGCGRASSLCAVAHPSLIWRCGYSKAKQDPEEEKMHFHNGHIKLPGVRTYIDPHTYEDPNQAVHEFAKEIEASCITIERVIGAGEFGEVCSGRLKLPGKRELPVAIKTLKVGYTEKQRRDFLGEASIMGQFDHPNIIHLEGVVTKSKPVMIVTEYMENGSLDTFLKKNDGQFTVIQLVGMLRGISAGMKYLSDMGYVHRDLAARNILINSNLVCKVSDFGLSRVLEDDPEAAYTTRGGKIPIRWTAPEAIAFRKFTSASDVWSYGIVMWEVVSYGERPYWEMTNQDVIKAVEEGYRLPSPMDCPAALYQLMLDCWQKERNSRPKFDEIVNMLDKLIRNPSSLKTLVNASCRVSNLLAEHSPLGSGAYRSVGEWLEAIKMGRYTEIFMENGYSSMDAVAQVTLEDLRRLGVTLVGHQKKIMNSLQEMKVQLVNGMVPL
Platelet-derived growth factor receptor alpha (Homo sapiens), sequence (P16234 whole entry): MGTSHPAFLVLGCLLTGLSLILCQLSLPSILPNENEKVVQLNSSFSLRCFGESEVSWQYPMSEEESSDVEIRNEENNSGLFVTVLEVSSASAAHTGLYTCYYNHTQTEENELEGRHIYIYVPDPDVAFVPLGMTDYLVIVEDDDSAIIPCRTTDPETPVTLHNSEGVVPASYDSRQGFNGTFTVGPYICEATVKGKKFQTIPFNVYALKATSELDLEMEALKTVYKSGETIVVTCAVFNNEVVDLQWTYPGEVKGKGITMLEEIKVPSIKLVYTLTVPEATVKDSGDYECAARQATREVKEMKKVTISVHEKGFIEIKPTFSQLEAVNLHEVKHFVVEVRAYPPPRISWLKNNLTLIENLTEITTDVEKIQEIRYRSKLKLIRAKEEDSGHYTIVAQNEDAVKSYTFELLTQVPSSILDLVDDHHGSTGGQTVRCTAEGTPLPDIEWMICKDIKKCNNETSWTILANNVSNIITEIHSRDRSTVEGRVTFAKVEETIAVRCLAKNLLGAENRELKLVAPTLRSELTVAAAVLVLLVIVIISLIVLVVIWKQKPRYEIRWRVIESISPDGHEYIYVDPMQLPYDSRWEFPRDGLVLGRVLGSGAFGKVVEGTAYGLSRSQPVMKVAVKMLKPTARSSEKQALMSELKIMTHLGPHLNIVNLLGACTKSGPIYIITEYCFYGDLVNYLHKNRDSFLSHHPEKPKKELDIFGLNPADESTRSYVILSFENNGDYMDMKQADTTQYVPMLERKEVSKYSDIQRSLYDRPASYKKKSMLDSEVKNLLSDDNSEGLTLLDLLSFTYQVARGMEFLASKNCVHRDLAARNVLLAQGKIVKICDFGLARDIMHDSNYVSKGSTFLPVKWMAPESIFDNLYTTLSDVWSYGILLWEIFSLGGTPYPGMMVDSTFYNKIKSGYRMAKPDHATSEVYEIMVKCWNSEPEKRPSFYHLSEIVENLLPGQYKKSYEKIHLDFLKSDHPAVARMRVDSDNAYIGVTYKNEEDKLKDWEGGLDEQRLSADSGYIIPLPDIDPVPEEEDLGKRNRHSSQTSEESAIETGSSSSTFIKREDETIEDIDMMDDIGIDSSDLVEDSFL
Tau-tubulin kinase 2 (Homo sapiens), sequence (Q6IQ55 whole entry): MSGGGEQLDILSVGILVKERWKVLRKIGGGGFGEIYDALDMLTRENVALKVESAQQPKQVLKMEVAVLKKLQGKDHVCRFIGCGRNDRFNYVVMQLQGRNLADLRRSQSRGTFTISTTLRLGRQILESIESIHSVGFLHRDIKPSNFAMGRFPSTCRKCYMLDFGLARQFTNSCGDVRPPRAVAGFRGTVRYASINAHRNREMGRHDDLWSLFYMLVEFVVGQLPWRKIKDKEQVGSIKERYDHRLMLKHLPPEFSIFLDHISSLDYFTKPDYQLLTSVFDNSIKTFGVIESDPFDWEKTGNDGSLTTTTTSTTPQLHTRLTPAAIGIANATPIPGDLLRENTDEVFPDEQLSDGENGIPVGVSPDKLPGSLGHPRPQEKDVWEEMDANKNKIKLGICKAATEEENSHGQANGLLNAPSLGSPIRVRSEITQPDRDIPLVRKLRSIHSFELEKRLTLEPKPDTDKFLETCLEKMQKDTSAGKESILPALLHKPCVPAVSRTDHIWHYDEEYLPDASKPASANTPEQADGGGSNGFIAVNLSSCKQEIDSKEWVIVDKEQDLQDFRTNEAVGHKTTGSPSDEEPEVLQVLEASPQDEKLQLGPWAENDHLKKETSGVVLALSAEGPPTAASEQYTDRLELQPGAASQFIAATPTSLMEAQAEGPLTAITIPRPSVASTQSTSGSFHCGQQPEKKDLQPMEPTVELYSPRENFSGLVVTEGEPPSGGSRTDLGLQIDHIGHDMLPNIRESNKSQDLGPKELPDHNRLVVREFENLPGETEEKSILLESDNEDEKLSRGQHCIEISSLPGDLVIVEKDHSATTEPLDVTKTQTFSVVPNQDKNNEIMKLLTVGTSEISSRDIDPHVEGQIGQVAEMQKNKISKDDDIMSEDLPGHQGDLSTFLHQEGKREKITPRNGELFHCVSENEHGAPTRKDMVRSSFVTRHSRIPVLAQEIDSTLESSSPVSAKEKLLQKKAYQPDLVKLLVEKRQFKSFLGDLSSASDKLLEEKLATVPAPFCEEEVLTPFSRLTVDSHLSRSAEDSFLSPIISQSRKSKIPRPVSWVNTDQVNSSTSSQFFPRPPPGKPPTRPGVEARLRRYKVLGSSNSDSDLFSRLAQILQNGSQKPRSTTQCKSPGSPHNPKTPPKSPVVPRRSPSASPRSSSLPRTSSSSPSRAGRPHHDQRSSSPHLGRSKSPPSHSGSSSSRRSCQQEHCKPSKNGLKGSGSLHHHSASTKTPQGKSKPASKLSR
Cyclin-dependent kinase 3 (Homo sapiens), sequence (Q00526 whole entry, looked up): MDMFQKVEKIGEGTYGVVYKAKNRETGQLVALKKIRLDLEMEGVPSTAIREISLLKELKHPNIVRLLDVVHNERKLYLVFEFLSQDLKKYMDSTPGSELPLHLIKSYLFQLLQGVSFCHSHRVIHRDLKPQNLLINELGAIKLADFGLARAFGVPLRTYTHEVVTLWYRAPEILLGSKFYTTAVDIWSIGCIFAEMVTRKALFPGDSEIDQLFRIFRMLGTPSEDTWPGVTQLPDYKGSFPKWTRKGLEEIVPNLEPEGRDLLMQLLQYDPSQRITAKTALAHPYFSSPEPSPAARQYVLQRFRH

Broadly, the inhibition is the share of the control response that was lost under treatment. Turning to `CC(C)[C@H](NC(=O)c1cc(-c2cnn3cc(-c4ccc(OCCN5CCCCC5)cc4)cnc23)cs1)C(F)(F)F`, the fold change (FC) in experiment [1] was found to be 0.66; in experiment [2], 0.25. Moreover, the inhibition in experiment [3] was found to be 5%.
As for `O=C(N[C@@H](C1CC1)C(F)(F)F)c1cc(-c2cnn3cc(-c4ccc(F)cc4)cnc23)cs1`, the inhibition in experiment [4] and in [6] was 0% each time. Moreover, the fold change (FC) in experiment [5] was found to be 0.
`CNC(=O)c1ccccc1Oc1nc(Nc2cc(OC)c(OC)c(OC)c2)ncc1Br`: the values for the inhibition in experiment [7], in experiment [8] and in [9] were 19%, 0% and 4%, respectively.
